# Laboratory results as given in PubChem BioAssay AID651787 (The Scripps Research Institute Molecular Screening Center, 2012).
# Hit rate of the full screen: of about 2,400 compounds, about 1,200 (50%) were called active. So high a share suggests a set chosen from earlier hits. These entries were drawn from the full list. Unmarked numbers belong to inactive results.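 The calls were made as follows: active = activation above the run cutoff, the mean activation over all tested wells plus 3 SD (cut at about 12% in these data); inactive = the rest.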
# Assay: calcium rise in parental Ga16 cells – cell-based, fluorescence, CHO-Ga16 parental line, counter-screen for hTAAR1 agonist project (AID 651787)
# Details: Fluo-8 calcium fluorescence, at 3 µM, stronger effect = higher value, normalized to maximal ATP response, DMSO zero
# Method in brief: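 Test system: CHO-Gα16 parental cells without hTAAR1. Amount: 750 cells in each well. Incubation: 17-24 h seeding, dye 75 min 37 °C, 30 min RT. Measured by: Fluo-8 calcium-dye fluorescence. Evaluation: % activation from peak-to-basal fluorescence ratio, DMSO to ATP scale. Control set: DMSO (0%) and EC100 ATP (100%).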
row,Structure (SMILES),activation
1,O=C(CSc1nc(-c2ccco2)cc(C(F)(F)F)n1)NCc1cccs1,0.35%
2,S=C(NCCc1ccccc1)N1CCn2cccc2C1c1ccncc1 (stereo not drawn),12.7% (active)
3,Cc1cc(=O)oc2c(C)c(OCC(=O)NCCN3CCOCC3)ccc12,4.41%
4,CCCCc1c(-c2ccc(Cl)cc2)ncn1CCc1ccccc1OC,16.1% (active)
5,O=C(Cc1ccc(Cl)cc1)NC(=S)Nc1ccccc1O,103% (active)
6,S=C(NCCCc1cnc[nH]1)NCCCN(Cc1ccc(Cl)c(Cl)c1)c1ccc(Br)cn1,26.5% (active)
7,CCN(CC)c1ccc2oc(=O)c(C)nc2c1,43.7% (active)
8,CCc1ccc(-c2nn(-c3ccccc3)cc2CSC(=N)N)cc1,26.4% (active)
9,COc1ccc2cc(-c3[nH]ncc3CNCCn3nc(C)cc3C)ccc2c1,0.78%
10,CN(C(=O)CN(CCO)CC(=O)N(C)C(C)(C)Cc1ccccc1)C(C)(C)Cc1ccccc1,84.7% (active)
11,NC[C@H](Cc1ccccc1)NCCc1cc(C(F)(F)F)cc(C(F)(F)F)c1,21.6% (active)
12,COc1ccc(Cl)cc1C(=O)NNC(=S)NC(=O)/C=C/c1ccco1,83.3% (active)
13,CCOC(=O)Cc1csc(NC(=O)Nc2ccccc2)n1,10.9%
14,O=C(Nc1cccc(NC(=O)c2ccc(Br)cc2)c1)c1ccccc1,5.7%
15,c1ccc2c(c1)C(=NC1CCCCC1)NC2=NC1CCCCC1,59.9% (active)
16,CCCOc1ccc(-c2c(C(=O)N/N=C/c3ccco3)nnn2-c2nonc2N)cc1,39.5% (active)
17,CC(C)(C)CC(=O)Nc1nc(C(N)Cc2ccc(C(F)(F)F)cc2)cs1 (stereo not drawn),79.7% (active)
18,CCCCCc1c(-c2cccc(Br)c2)ncn1CCc1ccccc1OC,10.8%
19,Cc1ccc(S(=O)(=O)N(CC(=O)N2CCc3ccccc3C2)c2cccc(Cl)c2)cc1,-0.38%
20,c1ccc2c(c1)OCC(CNc1ncnc3nc[nH]c13)O2 (stereo not drawn),170% (active)
21,O=C(Nc1ccc(Cl)cc1)N1CCc2[nH]c3ccccc3c2C1,1.95%
22,CCCn1c(O)c(CN2CCCC(C)C2)c(C)c(C#N)c1=O (stereo not drawn),4.14%
23,CCC(C(=O)Nc1ccc(C(C)C)cc1)c1ccccc1 (stereo not drawn),75.1% (active)
